# Experimental data: ChEMBL document CHEMBL2424551, “Synthesis, in vitro evaluation and molecular modelling of naphthalimide analogue as anticancer agents” (2013)
# How the values were obtained:
# Type in all cases: functional
# HCT-15 = assay: Growth inhibition of human HCT15 cells at 10 uM after 48 hrs by SRB assay; conditions: HCT-15, 48 h, read-out: GI
# Procedure, shortened: (§1)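 Cells grown in RPMI 1640 with 5% FBS and 2 mM L-glutamine, plated at 5000–40,000 cells/well by doubling time and preincubated 24 h (37 °C, 5% CO2); a time-zero plate is TCA-fixed. Single dose added, then 48 h incubation. Fixed with cold TCA, stained with 0.4% SRB, dye solubilized in 10 mM Tris base, absorbance at 515 nm; percent growth vs time-zero and untreated control.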
# COLO 205 = assay: Growth inhibition of human COLO205 cells at 10 uM after 48 hrs by SRB assay; conditions: COLO 205, 48 h, read-out: GI; procedure, shortened: as §1
# NCI-H522 = assay: Growth inhibition of human NCI-H522 cells at 10 uM after 48 hrs by SRB assay; conditions: NCI-H522, 48 h, read-out: GI; procedure, shortened: as §1
# [1] = Growth inhibition of human EKVX cells at 10 uM after 48 hrs by SRB assay; conditions: read-out: GI; procedure, shortened: as §1
# A549 = assay: Growth inhibition of human A549 cells at 10 uM after 48 hrs by SRB assay; conditions: A549, 48 h, read-out: GI; procedure, shortened: as §1
# MDA-MB-468 = assay: Growth inhibition of human MDA-MB-468 cells at 10 uM after 48 hrs by SRB assay; conditions: MDA-MB-468, 48 h, read-out: GI; procedure, shortened: as §1
# T47D = assay: Growth inhibition of human T47D cells at 10 uM after 48 hrs by SRB assay; conditions: read-out: GI
# Procedure, shortened: (§2)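 NCI 60-cell-line screen with a single 10 µM dose. Cells are grown in RPMI 1640 with 5% FBS and 2 mM L-glutamine, plated at 5000–40,000 cells/well according to doubling time, and preincubated 24 h at 37 °C, 5% CO2; time-zero plates are TCA-fixed at that point. Drug exposure is 48 h. Adherent cells are fixed with cold TCA, stained with 0.4% SRB in 1% acetic acid and read at 515 nm. Percent growth is calculated relative to time-zero and untreated controls and reported as GI%.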
# Hs-578T = assay: Growth inhibition of human Hs578T cells at 10 uM after 48 hrs by SRB assay; conditions: read-out: GI; procedure, shortened: as §1
# DU-145 = assay: Growth inhibition of human DU145 cells at 10 uM after 48 hrs by SRB assay; conditions: DU-145, 48 h, read-out: GI; procedure, shortened: as §1
# TK-10 = assay: Growth inhibition of human TK10 cells at 10 uM after 48 hrs by SRB assay; conditions: TK-10, 48 h, read-out: GI; procedure, shortened: as §2
# RXF 393 = assay: Growth inhibition of human RXF393 cells at 10 uM after 48 hrs by SRB assay; conditions: RXF 393, 48 h, read-out: GI; procedure, shortened: as §1
# 786-0 = assay: Growth inhibition of human 786-0 cells at 10 uM after 48 hrs by SRB assay; conditions: 786-0, 48 h, read-out: GI; procedure, shortened: as §1
# SK-OV-3 = assay: Growth inhibition of human SKOV3 cells at 10 uM after 48 hrs by SRB assay; conditions: SK-OV-3, 48 h, read-out: GI; procedure, shortened: as §2
# [2] = Growth inhibition of human NCI-ADR-RES cells at 10 uM after 48 hrs by SRB assay; conditions: read-out: GI; procedure, shortened: as §1
# OVCAR-8 = assay: Growth inhibition of human OVCAR8 cells at 10 uM after 48 hrs by SRB assay; conditions: OVCAR-8, 48 h, read-out: GI; procedure, shortened: as §1
# OVCAR-4 = assay: Growth inhibition of human OVCAR4 cells at 10 uM after 48 hrs by SRB assay; conditions: OVCAR-4, 48 h, read-out: GI; procedure, shortened: as §1
# OVCAR-3 = assay: Growth inhibition of human OVCAR3 cells at 10 uM after 48 hrs by SRB assay; conditions: OVCAR-3, 48 h, read-out: GI; procedure, shortened: as §1
# IGROV-1 = assay: Growth inhibition of human IGROV1 cells at 10 uM after 48 hrs by SRB assay; conditions: IGROV-1, 48 h, read-out: GI; procedure, shortened: as §1
# UACC-62 = assay: Growth inhibition of human UACC62 cells at 10 uM after 48 hrs by SRB assay; conditions: UACC-62, 48 h, read-out: GI; procedure, shortened: as §2
# SK-MEL-5 = assay: Growth inhibition of human SK-MEL-5 cells at 10 uM after 48 hrs by SRB assay; conditions: SK-MEL-5, 48 h, read-out: GI; procedure, shortened: as §1
# SK-MEL-28 = assay: Growth inhibition of human SK-MEL-28 cells at 10 uM after 48 hrs by SRB assay; conditions: SK-MEL-28, 48 h, read-out: GI; procedure, shortened: as §1
# M14 = assay: Growth inhibition of human M14 cells at 10 uM after 48 hrs by SRB assay; conditions: M14, 48 h, read-out: GI; procedure, shortened: as §1
# LOX IMVI = assay: Growth inhibition of human LOXIMVI cells at 10 uM after 48 hrs by SRB assay; conditions: read-out: GI; procedure, shortened: as §1
# SF-268 = assay: Growth inhibition of human SF268 cells at 10 uM after 48 hrs by SRB assay; conditions: SF-268, 48 h, read-out: GI; procedure, shortened: as §1
# HT-29 = assay: Growth inhibition of human HT-29 cells at 10 uM after 48 hrs by SRB assay; conditions: HT-29, 48 h, read-out: GI; procedure, shortened: as §1
# KM12 = assay: Growth inhibition of human KM12 cells at 10 uM after 48 hrs by SRB assay; conditions: KM12, 48 h, read-out: GI; procedure, shortened: as §1
smiles,measurement,setting,value
O=c1c2cccc3c(N4CCCC4)ccc(c32)c2nc3ccccc3n12,inhibition of growth at 10 µM,HCT-15,21.4%
same,inhibition of growth at 10 µM,COLO 205,36.4%
same,inhibition of growth at 10 µM,NCI-H522,28.9%
same,inhibition of growth at 10 µM,[1],24.1%
same,inhibition of growth at 10 µM,A549,67.4%
same,inhibition of growth at 10 µM,MDA-MB-468,< 20%
same,inhibition of growth at 10 µM,T47D,27.9%
same,inhibition of growth at 10 µM,Hs-578T,32.8%
same,inhibition of growth at 10 µM,DU-145,21.9%
same,inhibition of growth at 10 µM,TK-10,< 20%
same,inhibition of growth at 10 µM,RXF 393,< 20%
same,inhibition of growth at 10 µM,786-0,< 20%
same,inhibition of growth at 10 µM,SK-OV-3,20.9%
same,inhibition of growth at 10 µM,[2],< 20%
same,inhibition of growth at 10 µM,OVCAR-8,34%
same,inhibition of growth at 10 µM,OVCAR-4,21.2%
same,inhibition of growth at 10 µM,OVCAR-3,< 20%
same,inhibition of growth at 10 µM,IGROV-1,42.9%
same,inhibition of growth at 10 µM,UACC-62,37.5%
same,inhibition of growth at 10 µM,SK-MEL-5,35.5%
same,inhibition of growth at 10 µM,SK-MEL-28,< 20%
same,inhibition of growth at 10 µM,M14,< 20%
same,inhibition of growth at 10 µM,LOX IMVI,48.3%
same,inhibition of growth at 10 µM,SF-268,< 20%
same,inhibition of growth at 10 µM,HT-29,22.2%
same,inhibition of growth at 10 µM,KM12,< 20%
